In brackets after ≈: the same amount, converted by molar mass. Activity calls are given as the source filed them. The rule behind the calls is not given here.
Assays:
Salmonella typhi [1] = assay: Antimicrobial activity against Salmonella typhi ATCC 23564 after 24 hrs by broth micro serial dilution method; format: functional; conditions: Salmonella enterica subsp. enterica serovar Typhi
Aspergillus flavus [2] = assay: Antifungal activity against Aspergillus flavus MTCC 1021 after 48 hrs; format: functional; conditions: MTCC 1021, 48 h
Aspergillus flavus [3] = assay: Antifungal activity against Aspergillus flavus MTCC 1021 assessed as zone of inhibition at 40 uM after 48 hrs by disc diffusion method; format: functional; conditions: MTCC 1021, 48 h, read-out: IZ
In short: (§1)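 Spores from 4-day potato dextrose agar cultures, suspended in sterile water at 1.5 × 10⁵ CFU/mL. 0.2 mL was spread on potato dextrose agar. 5 mm filter-paper discs soaked with test compound were laid on the lawn. Incubation was 48 h at 28 °C, then the inhibition zone was measured in mm. Fluconazole was the positive control and acetone the negative control.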

QG-56 = assay: Cytotoxicity against human QG56 cells after 24 hrs by MTT assay; format: functional, cell-based
In short: (§2)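 The MTT assay seeded 5 × 10⁴ cells per well and grew them 24 h in RPMI 1640 with compound at 2.5–200 µM. Medium without cells was the blank and adriamycin the positive control. MTT was added for 4 h at 37 °C, formazan was solubilised, and absorbance was read at 570 nm. IC50 is the concentration that cuts viability 50% against untreated cells.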

Aspergillus niger [4] = assay: Antifungal activity against Aspergillus niger MTCC 1108 after 48 hrs; format: functional; conditions: MTCC 1108, 48 h
Salmonella typhi [5] = assay: Antimicrobial activity against Salmonella typhi ATCC 23564 assessed as diameter of inhibition zone at 80 uM after 24 hrs by Kirby -Baur disc diffusion method; format: functional; conditions: Salmonella enterica subsp. enterica serovar Typhi
Mus musculus = assay: Antiinflammatory activity in mouse assessed as inhibition of carrageenan-induced increase in paw volume at 200 mg/kg administered 1 hr prior to carrageenan challenge measured after 3 hrs relative to control; format: functional
In short: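 Mice were fasted 2 h and placed in groups of five. Controls received saline i.p. Phenylbutazone was given at 100 mg/kg i.p., curcumin at 200 mg/kg i.p., and derivatives at 200 mg/kg. After 1 h, 0.1 mL of 1% carrageenan in saline was injected subplantar into the right hind paw. Paw volume was followed by plethysmometer for 3 h, and % inhibition was calculated as (Vc − Vt)/Vc × 100.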

Curvularia lunata [6] = assay: Antifungal activity against Curvularia lunata MTCC 581 assessed as zone of inhibition at 40 uM after 48 hrs by disc diffusion method; format: functional; conditions: MTCC 581, 48 h, read-out: IZ; in short: as §1
Aspergillus flavus [7] = assay: Antifungal activity against Aspergillus flavus MTCC 1021 assessed as zone of inhibition at 80 uM after 48 hrs by disc diffusion method; format: functional; conditions: MTCC 1021, 48 h, read-out: IZ; in short: as §1
Aspergillus niger [8] = assay: Antifungal activity against Aspergillus niger MTCC 1108 assessed as zone of inhibition at 20 uM after 48 hrs by disc diffusion method; format: functional; conditions: MTCC 1108, 48 h, read-out: IZ; in short: as §1
Escherichia coli [9] = assay: Antimicrobial activity against Escherichia coli ATCC 35218 after 24 hrs by broth micro serial dilution method; format: functional; conditions: ATCC 35218, 24 h
In short: (§3)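 This was broth microdilution in autoclaved Mueller-Hinton broth. 150 µL of compound per well was serially diluted […], and 50 µL of test organism was added. Plates were incubated 24 h at 37 °C and optical density was read.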

Trichoderma viride [10] = assay: Antifungal activity against Trichoderma viride MTCC 1107 assessed as zone of inhibition at 20 uM after 48 hrs by disc diffusion method; format: functional; conditions: MTCC 1107, 48 h, read-out: IZ; in short: as §1
Trichoderma viride [11] = assay: Antifungal activity against Trichoderma viride MTCC 1107 assessed as zone of inhibition at 80 uM after 48 hrs by disc diffusion method; format: functional; conditions: MTCC 1107, 48 h, read-out: IZ; in short: as §1
HeLa = assay: Cytotoxicity against human HeLa cells after 24 hrs by MTT assay; format: functional, cell-based; in short: as §2
Bacillus cereus [12] = assay: Antimicrobial activity against Bacillus cereus MTCC 7350 after 24 hrs by broth micro serial dilution method; format: functional; in short: as §3
Pseudomonas aeruginosa [13] = assay: Antimicrobial activity against Pseudomonas aeruginosa ATCC 15499 assessed as diameter of inhibition zone at 80 uM after 24 hrs by Kirby -Baur disc diffusion method; format: functional
In short: (§4)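 Kirby-Bauer disc diffusion was used. Acetone stocks (160 µM) were serially doubled down to 80, 40 and 20 µM. 4 µL of each went onto 5 mm sterile paper discs, which were dried 30 min at 50 °C. Inoculum was 1.5 × 10⁸ CFU/mL diluted to 3 × 10² CFU/mL, and 50 µL was spread on Mueller-Hinton agar. After 24 h at 37 °C the inhibition-zone diameter was measured. Ciprofloxacin served as positive control.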

Pseudomonas aeruginosa [14] = assay: Antimicrobial activity against Pseudomonas aeruginosa ATCC 15499 after 24 hrs by broth micro serial dilution method; format: functional; conditions: ATCC 15499, 24 h; in short: as §3
HepG2 = assay: Cytotoxicity against human HepG2 cells after 24 hrs by MTT assay; format: functional, cell-based; in short: as §2
Trichoderma viride [15] = assay: Antifungal activity against Trichoderma viride MTCC 1107 assessed as zone of inhibition at 40 uM after 48 hrs by disc diffusion method; format: functional; conditions: MTCC 1107, 48 h, read-out: IZ; in short: as §1
Aspergillus niger [16] = assay: Antifungal activity against Aspergillus niger MTCC 1108 assessed as zone of inhibition at 80 uM after 48 hrs by disc diffusion method; format: functional; conditions: MTCC 1108, 48 h, read-out: IZ; in short: as §1
Bacillus cereus [17] = assay: Antimicrobial activity against Bacillus cereus MTCC 7350 assessed as diameter of inhibition zone at 80 uM after 24 hrs by Kirby -Baur disc diffusion method; format: functional; in short: as §4
Curvularia lunata [18] = assay: Antifungal activity against Curvularia lunata MTCC 581 after 48 hrs; format: functional; conditions: MTCC 581, 48 h
Curvularia lunata [19] = assay: Antifungal activity against Curvularia lunata MTCC 581 assessed as zone of inhibition at 20 uM after 48 hrs by disc diffusion method; format: functional; conditions: MTCC 581, 48 h, read-out: IZ; in short: as §1
Staphylococcus aureus [20] = assay: Antimicrobial activity against Staphylococcus aureus ATCC 11632 after 24 hrs by broth micro serial dilution method; format: functional; in short: as §3
HCT-116 = assay: Cytotoxicity against human HCT116 cells after 24 hrs by MTT assay; format: functional, cell-based; in short: as §2
Aspergillus flavus [21] = assay: Antifungal activity against Aspergillus flavus MTCC 1021 assessed as zone of inhibition at 20 uM after 48 hrs by disc diffusion method; format: functional; conditions: MTCC 1021, 48 h, read-out: IZ; in short: as §1
Escherichia coli [22] = assay: Antimicrobial activity against Escherichia coli ATCC 35218 assessed as diameter of inhibition zone at 80 uM after 24 hrs by Kirby -Baur disc diffusion method; format: functional; in short: as §4
Aspergillus niger [23] = assay: Antifungal activity against Aspergillus niger MTCC 1108 assessed as zone of inhibition at 40 uM after 48 hrs by disc diffusion method; format: functional; conditions: MTCC 1108, 48 h, read-out: IZ; in short: as §1
Curvularia lunata [24] = assay: Antifungal activity against Curvularia lunata MTCC 581 assessed as zone of inhibition at 80 uM after 48 hrs by disc diffusion method; format: functional; conditions: MTCC 581, 48 h, read-out: IZ; in short: as §1
Trichoderma viride [25] = assay: Antifungal activity against Trichoderma viride MTCC 1107 after 48 hrs; format: functional; conditions: MTCC 1107, 48 h
Staphylococcus aureus [26] = assay: Antimicrobial activity against Staphylococcus aureus ATCC 11632 assessed as diameter of inhibition zone at 80 uM after 24 hrs by Kirby -Baur disc diffusion method; format: functional; in short: as §4

COc1cc(/C=C/C(=O)C(/N=N/c2ccc(S(=O)(=O)Nc3ccccn3)cc2)=C(O)/C=C/c2ccc(O)c(OC)c2)ccc1O
MIC (Salmonella typhi [1]): inactive
MIC (Aspergillus flavus [2]): 40 µM (≈ 25.1 µg/mL)
zone of inhibition at 40 µM (Aspergillus flavus [3]): 12 mm
IC50 (QG-56): Not Active
MIC (Aspergillus niger [4]): 40 µM (≈ 25.1 µg/mL)
diameter of the inhibition zone (DIZ) (Salmonella typhi [5]): inactive
inhibition in vivo at 200 mg/kg (Mus musculus): 9.6%
zone of inhibition at 40 µM (Curvularia lunata [6]): 13 mm
zone of inhibition at 80 µM (Aspergillus flavus [7]): 13 mm
zone of inhibition at 20 µM (Aspergillus niger [8]): 9 mm
MIC (Escherichia coli [9]): > 80 µM
zone of inhibition at 20 µM (Trichoderma viride [10]): 10 mm
zone of inhibition at 80 µM (Trichoderma viride [11]): 17 mm
IC50 (HeLa): 100 µM
MIC (Bacillus cereus [12]): inactive
diameter of the inhibition zone (DIZ) (Pseudomonas aeruginosa [13]): inactive
MIC (Pseudomonas aeruginosa [14]): > 80 µM
IC50 (HepG2): Not Active
zone of inhibition at 40 µM (Trichoderma viride [15]): 13 mm
zone of inhibition at 80 µM (Aspergillus niger [16]): 14 mm
diameter of the inhibition zone (DIZ) (Bacillus cereus [17]): inactive
MIC (Curvularia lunata [18]): 40 µM (≈ 25.1 µg/mL)
zone of inhibition at 20 µM (Curvularia lunata [19]): 10 mm
MIC (Staphylococcus aureus [20]): inactive
IC50 (HCT-116): Not Active
zone of inhibition at 20 µM (Aspergillus flavus [21]): 9 mm
diameter of the inhibition zone (DIZ) (Escherichia coli [22]): inactive
zone of inhibition at 40 µM (Aspergillus niger [23]): 11 mm
zone of inhibition at 80 µM (Curvularia lunata [24]): 17 mm
MIC (Trichoderma viride [25]): 40 µM (≈ 25.1 µg/mL)
diameter of the inhibition zone (DIZ) (Staphylococcus aureus [26]): inactive
